# Bioassay records deposited in PubChem BioAssay by Johns Hopkins Ion Channel Center.
# KCNQ1 act – potentiators or activators of human KCNQ1 potassium channel; P51787; CHO-K1 KCNQ1, thallium flux FluxOR fluorescence; stronger effect = higher value; B-score at 10 µM; actives 0.35% (n = 310,000); AID 2648;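 active = fluorescence ratio B-score, a plate-corrected score, at least three library SD, with initial intensity B-score within 5 SD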
#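 Assay system: CHO-K1 cells stably expressing KCNQ1; Medium: assay buffer with matched DMSO; Also added: K+/Tl+ depolarizing stimulus; Dosing: single dose; Timing: dye 90 min, compound 20 min, room temperature; Measured by: kinetic FluxOR thallium fluorescence, 10-s 1-Hz baseline, 110-s post-stimulus read; Read-out: peak-minus-minimum fluorescence over initial fluorescence, negative-control normalized, B-scored.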
# KCNQ1 block – inhibitors of human KCNQ1 potassium channel. B-score at 10 µM. actives 1.3% (n = 310,000). CHO-K1 KCNQ1, FluxOR thallium flux fluorescence; stronger effect = higher value;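 active = compounds whose thallium flux B-score, printed positive for inhibition, exceeds three library SD while starting fluorescence stays within three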;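 note: channel opened by potassium depolarization with thallium stimulus after 20 min compound exposure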
# KCNK3 block – human KCNK3 channel inhibition, primary screen; O14649; CHO-KCNK3 thallium flux, FluxOR fluorescence; stronger effect = lower value; B-score at 10 µM; actives 0.84% (n = 340,000); AID 602410;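 active = B-score under library mean minus 4 SD, starting fluorescence ratio at most library mean plus 5 SD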;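 note: more negative B-score means stronger inhibition of thallium flux through KCNK3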
# KCNK9 inh – inhibitors of human KCNK9 two-pore domain potassium channel | Q9NPC2 | HEK293 KCNK9, FluxOR thallium flux fluorescence; stronger effect = lower value | B-score at 10 µM | actives 1.2% (n = 310,000);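 active = ratio B-score over 3 SD below the library mean, with starting fluorescence within 5 SD of its mean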;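 note: negative B-score means less thallium flux so channel inhibition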
# hERG rescue – hERG (human) protection from proarrhythmic block; CHO-hERG, FluxOR thallium flux, dofetilide IC70 present; actives 0.51% (n = 310,000); activation (rescue from dofetilide block), less the hit threshold, % at 10 µM; Q12809;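 active = activation above the mean of controls blocked by dofetilide plus 5 SD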;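 note: thallium influx through hERG after potassium depolarization seen as dye fluorescence rise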
# KCNK9 block conf – human KCNK9 inhibitor confirmation; shares compounds with KCNK9 inh; HEK293 KCNK9 cells, FluxOR thallium flux fluorescence; inhibition, % at 10 µM; actives 43% (n = 4,900);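 active = thallium signal inhibited by more than 5 SD of the compound-free buffer control wells, on both duplicate plates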;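 note: 0% = assay buffer control wells without compound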
# Kir2-1 spec – mouse Kir2.1 off-target activity of KCNK9 modulators; shares compounds with KCNK9 inh; Kir2.1 cells, FluxOR thallium flux fluorescence; inhibition, % at 10 µM; actives 4% (n = 4,900); AID 492993;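 active = thallium signal drop more than 5 SD beyond the mean of the no-compound control wells, seen in both duplicate plates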;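 note: signal is fluorescence rise after thallium addition divided by baseline fluorescence; plate controls were assay buffer only for no effect and full block by chlorpromazine control for full effect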
# Target sequence (P35561 whole entry, looked up): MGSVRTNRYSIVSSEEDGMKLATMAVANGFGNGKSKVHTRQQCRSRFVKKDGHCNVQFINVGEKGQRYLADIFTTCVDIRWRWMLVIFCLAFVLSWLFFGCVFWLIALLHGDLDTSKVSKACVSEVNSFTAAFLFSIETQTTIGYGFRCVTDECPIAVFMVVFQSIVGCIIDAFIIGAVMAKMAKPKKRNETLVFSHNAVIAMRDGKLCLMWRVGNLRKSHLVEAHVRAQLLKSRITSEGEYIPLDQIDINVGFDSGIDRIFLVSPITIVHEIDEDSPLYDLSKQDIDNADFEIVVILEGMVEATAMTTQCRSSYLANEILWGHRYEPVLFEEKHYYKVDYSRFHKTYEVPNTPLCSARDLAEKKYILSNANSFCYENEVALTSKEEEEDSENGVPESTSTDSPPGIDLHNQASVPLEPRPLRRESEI
# HEK293 Tl ctr – non-induced cell nonspecific activity of KCNK9 modulators. shares compounds with KCNK9 inh. non-induced KCNK9-HEK293, FluxOR thallium flux. inhibition, % at 10 µM. actives 40% (n = 4,900). AID 492997;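 active = thallium signal drop beyond 5 SD of the untreated control mean, on both duplicate plates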;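 note: plate controls were buffer only IC0 wells for no effect and SID17386958 at its maximal inhibitory level for full effect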
# KCNK3 confirm – confirmation of human KCNK3 two-pore domain potassium channel inhibitors. shares compounds with KCNK3 block. CHO-KCNK3 thallium flux, FluxOR fluorescence; 0% buffer, 100% carvedilol maximal block. ratio percent of control, % at 10 µM. actives 99% (n = 2,400). AID 651638;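 active = ratio percent of control, averaged over triplicates, above buffer control mean plus 5 SD, cut at about 64% in these data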;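 note: ratio is the fluorescence rise from min to max over baseline after thallium stimulus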
# KCNK3 noninduced – counter-screen for KCNK3 inhibitors: effect in non-induced cells | shares compounds with KCNK3 block | non-induced KCNK3 parental cells, FluxOR thallium flux; stronger effect = lower value | thallium flux ratio (lower = more inhibition) at 10 µM | actives 40% (n = 2,400);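 active = thallium flux ratio, averaged over three wells, more than 5 SD below the buffer control mean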;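 note: host cells are CHO cells without KCNK3 induction; ratio is peak minus trough fluorescence over baseline then normalized to buffer controls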
# Numbers without * were called inactive; i = inactive; . = not tested or not shown. Compounds with a hit are over-represented: about 3.1% of the library has one in this group of screens.
SMILES,KCNQ1 act,KCNQ1 block,KCNK3 block,KCNK9 inh,hERG rescue,KCNK9 block conf,Kir2-1 spec,HEK293 Tl ctr,KCNK3 confirm,KCNK3 noninduced
CC(=O)c1ccc(NC(=O)C(C)N(C)CC(=O)Nc2ccc(Cl)cc2)cc1 (stereo not drawn),i,i,i,i,-3,.,.,.,.,.
COC(=O)c1ccccc1NC(=O)N1CCc2ccc(NC(=O)c3ccccn3)cc2C1,i,i,i,-8.3*,-8,42%*,i,26%*,134*,0.16*
O=C(CCCSc1nnnn1-c1cccc2ccccc12)c1ccc(F)cc1,i,i,-9.6*,-8.2*,-15,i,34%*,i,102*,i
COCCN1Cc2cccc(C(=O)Nc3cccc(-c4nc5ccccc5[nH]4)c3)c2C1=O,i,i,-10*,-13*,-18,58%*,i,i,120*,0.15*
O=[N+]([O-])c1c(Nc2ccccc2O)ccc2nonc12,i,i,i,i,-1,.,.,.,.,.
COc1cc(/C=N/NC(=O)c2ccc(Cn3cc([N+](=O)[O-])cn3)o2)cc(Br)c1O,i,i,-11*,-16*,-22,57%*,i,35%*,99*,i
Fc1ccccc1N1CCN(C2CCCN(Cc3ccccc3C(F)(F)F)C2)CC1 (stereo not drawn),i,i,i,i,-13,i,i,i,.,.
CCOc1cc(C)c(C(C)C)cc1S(=O)(=O)n1cnc(C)c1,i,i,i,i,-6,i,i,i,.,.
CC(C)Oc1ccccc1C1Nc2ccccc2C(=O)N1c1ccc2c(c1)OCCO2 (stereo not drawn),i,i,-10*,-13*,-3,67%*,i,28%*,100*,0.16*
Cc1cc(C=O)c(C)n1-c1ccc(NC2CCCC2)c([N+](=O)[O-])c1,i,6*,-9.1*,-17*,-9,60%*,i,37%*,122*,i
COc1cc(OC)cc(C(=O)N[C@H](C(=O)Nc2nc(-c3ccc(F)c(F)c3)cs2)C(C)C)c1,i,i,-11*,i,-6,.,.,.,100*,i
COc1cc(Cl)cc2c1Sc1ccccc1/C2=C/CCN(C)C,i,i,i,i,-19,i,i,i,.,.
O=C1CC(N2CCC(Cc3ccccc3)CC2)C(=O)N1CCc1ccccc1 (stereo not drawn),i,i,i,i,-1,i,i,i,.,.
CC1=NN(C(=O)CSCc2ccccc2)C(O)(c2ccc(Cl)cc2)C1 (stereo not drawn),i,i,-13*,-13*,-5,62%*,i,34%*,98*,i
CCOC(=O)C1=C(C)NC(=O)NC1c1cccc(OC)c1OCc1ccccc1Cl (stereo not drawn),i,i,i,i,-7,.,.,.,.,.
COc1cc2c(cc1OC)CN(C(=O)c1oc3ccccc3c1C)CC2,i,i,-10*,-9.9*,-6,34%*,i,33%*,100*,i
N#Cc1cccc(C(c2nnnn2C2CCCC2)N2CCC(Cc3ccccc3)CC2)c1 (stereo not drawn),i,i,-11*,-12*,-16,58%*,i,30%*,112*,0.15*
CC(=O)Nc1sc(C)c(C)c1C(=O)OCCOc1ccccc1,i,i,-11*,-13*,-8,46%*,i,46%*,125*,0.13*
N/C(Cc1ccc([N+](=O)[O-])cc1)=N\OC(=O)C(c1ccccc1)c1ccccc1,i,i,-9.6*,-10*,-5,34%*,i,40%*,126*,i
O=C(Nc1nc2c(s1)CCCC2)c1nn(Cc2ccccc2)c(=O)c2ccccc12,i,i,-9*,-14*,-7,72%*,i,i,101*,i
O=C(OCC(=O)N(CCc1ccccc1)Cc1ccccc1)c1ccccc1NCCO,i,i,-9.9*,-9.5*,-20,56%*,i,i,95*,i
Cn1cccc1-c1nc2ccc(NC(=O)c3cccs3)cc2[nH]1,i,i,-12*,-10*,-22,46%*,i,i,141*,0.13*
COc1ccc(CNC(=O)CCn2ccc3cc(S(=O)(=O)N4CCCC4)ccc32)cc1,i,i,i,i,-8,.,.,.,.,.
CCOC(=O)C1C(=O)C=C(c2ccc(C)cc2)CC1c1ccccc1 (stereo not drawn),i,i,i,i,-16,.,.,.,.,.
CCCN(CCC)C(=O)CC(c1ccccc1)c1ccc(C)cc1O (stereo not drawn),i,i,i,i,-17,.,.,.,.,.
SMILES,KCNQ1 act,KCNQ1 block,KCNK3 block,KCNK9 inh,hERG rescue,KCNK9 block conf,Kir2-1 spec,HEK293 Tl ctr,KCNK3 confirm,KCNK3 noninduced
Cc1ccc(/C=C/C(=O)N2CCCC(C)C2)cc1 (stereo not drawn),i,i,i,i,-15,.,.,.,.,.
O=C(N/N=C/c1ccccc1)c1sccc1OCc1ccc(F)cc1,i,i,-9.5*,-15*,-10,65%*,i,41%*,109*,i
O=C(COc1ccccc1)N=C1SC2CS(=O)(=O)CC2N1c1ccc(F)cc1F (stereo not drawn),i,i,i,i,-6,.,.,.,.,.
COc1ccc(F)cc1S(=O)(=O)N1CCN(Cc2ccc3c(c2)OCO3)CC1,i,i,i,i,-10,i,i,i,.,.
Cc1cccn2cc(-c3cccc(NC(=O)c4cccs4)c3)nc12,i,i,-12*,-10*,-25,40%*,i,i,121*,i
COc1ccccc1NC(=O)c1ccc(NC(=O)COC(=O)C2CC2C)cc1 (stereo not drawn),i,i,i,i,-5,.,.,.,.,.
Cc1cc(C)cc(C(=O)NC(=S)Nc2ccc(Cc3ccncc3)cc2)c1,i,i,-10*,i,-10,i,i,i,98*,i
Cc1ccc(Cl)cc1NC(=S)N(Cc1ccco1)C(C)c1cccs1 (stereo not drawn),i,i,-11*,-9.6*,-9,47%*,i,37%*,124*,0.15*
Cc1ccc(NC(=O)CN(Cc2ccco2)Cc2ccccc2O)cc1C,i,6*,-12*,-15*,-13,72%*,i,42%*,134*,0.15*
CN1CCN(C(=O)CCCN2C(=O)/C(=C/c3cccc(Br)c3)SC2=S)CC1,i,i,i,i,-21,i,i,i,.,.
